Screening results from PubChem BioAssay.
This is a sample that favours compounds with a hit; in the whole collection about 3.7% have one here.
KCNK3 inh: human KCNK3 channel inhibition, primary screen | AID 602410 | CHO-KCNK3 thallium flux, FluxOR fluorescence; active compounds read low | B-score at 10 µM | actives 0.84% (n = 340,000);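 active = B-score under library mean minus 4 SD, starting fluorescence ratio at most library mean plus 5 SD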;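 note: more negative B-score means stronger inhibition of thallium flux through KCNK3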
Target sequence (O14649 whole entry, looked up): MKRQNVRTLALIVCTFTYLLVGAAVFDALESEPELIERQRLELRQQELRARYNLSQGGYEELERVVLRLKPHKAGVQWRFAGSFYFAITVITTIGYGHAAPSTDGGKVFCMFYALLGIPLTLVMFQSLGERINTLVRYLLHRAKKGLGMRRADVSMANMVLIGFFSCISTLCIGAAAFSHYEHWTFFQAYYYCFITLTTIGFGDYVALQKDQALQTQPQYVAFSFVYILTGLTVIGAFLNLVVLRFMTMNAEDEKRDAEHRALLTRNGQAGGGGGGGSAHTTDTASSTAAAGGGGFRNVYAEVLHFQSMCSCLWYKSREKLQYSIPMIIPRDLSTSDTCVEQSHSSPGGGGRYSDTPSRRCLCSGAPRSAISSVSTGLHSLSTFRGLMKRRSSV
hERG rescue: hERG (human) protection from proarrhythmic block | CHO-hERG, FluxOR thallium flux, dofetilide IC70 present | Q12809 | activation (rescue from dofetilide block), less the hit threshold, % at 10 µM | actives 0.51% (n = 310,000);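 active = activation above the mean of controls blocked by dofetilide plus 5 SD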;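 note: thallium influx through hERG after potassium depolarization seen as dye fluorescence rise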
Kir21 block: blocks the mouse Kir2.1 inward-rectifier potassium channel; P35561; HEK293-Kir2.1, FluxOR thallium flux fluorescence; active compounds read low; B-score at 10 µM; actives 0.85% (n = 310,000);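 active = fluorescence ratio B-score at or below minus 3 SD of library scores, with starting-brightness B-score within 2 SD, cut at about -4.2 in these data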;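 note: channel flux triggered by added potassium and thallium sulfate stimulus; B-score of peak minus minimum fluorescence over baseline after thallium stimulus; more negative B-score means stronger Kir2.1 block with less thallium influx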
KCNQ1 block: human KCNQ1 channel inhibition. P51787. CHO-K1 KCNQ1, FluxOR thallium flux fluorescence; active compounds read high. B-score at 10 µM. actives 1.3% (n = 310,000);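 active = compounds whose thallium flux B-score, printed positive for inhibition, exceeds three library SD while starting fluorescence stays within three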;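 note: channel opened by potassium depolarization with thallium stimulus after 20 min compound exposure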
KCNK9 inh-1: blocks the human KCNK9 two-pore domain potassium channel | Q9NPC2 | HEK293 KCNK9, FluxOR thallium flux fluorescence; active compounds read low | B-score at 10 µM | actives 1.2% (n = 310,000) | AID 488922;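 active = ratio B-score over 3 SD below the library mean, with starting fluorescence within 5 SD of its mean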;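 note: negative B-score means less thallium flux so channel inhibition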
KCNQ1 act: potentiates or activates the human KCNQ1 potassium channel; P51787; CHO-K1 KCNQ1, thallium flux FluxOR fluorescence; active compounds read high; B-score at 10 µM; actives 0.35% (n = 310,000); AID 2648;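 active = fluorescence ratio B-score, a plate-corrected score, at least three library SD, with initial intensity B-score within 5 SD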
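assay system = KCNQ1-transfected CHO-K1 cells | medium = assay buffer with matched DMSO | probe or stimulus = depolarizing K+/Tl+ stimulus, K2SO4 and Tl2SO4 each 12.5 mM in 5x stock | dosing = single dose | incubation = dye 90 min, compound 20 min, room temperature | detection = kinetic FluxOR fluorescence, 10 s baseline plus 110 s post-stimulus | evaluation = ratio B score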
hERG inh: hERG (human) inhibition as Kir2.1 counter-screen; shares compounds with Kir21 block; hERG-expressing cells, thallium flux; inhibition, % at 10 µM; actives 20% (n = 320); AID 2236;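 note: host cells are CHO cells stably expressing hERG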
KCNK9 inh-2: tests whether Kir2.1 inhibitors also affect human KCNK9 | actives 5% (n = 320) | shares compounds with Kir21 block | KCNK9-expressing cells, ion flux inhibition | AID 2329 | inhibition, % at 10 µM
Kir2-1 patch inh: blocks mouse Kir2.1 current in automated electrophysiology | shares compounds with Kir21 block | Kir2.1 cells, automated patch-clamp current inhibition | inhibition, % at 25 µM | actives 71% (n = 320) | AID 463252
Hits are given with their value. Unless noted, the rule behind the calls is not given here.

How did O=c1cc2c(c(-c3ccccc3)n1Cc1ccccc1)[C@H](CCO)NC2 do in these assays?
KCNK3 inh: inactive

How did COc1ccc2ncc(S(=O)(=O)c3ccccc3)c(N3CCN(c4ccccc4)CC3)c2c1 do in these assays?
KCNK3 inh: inactive; hERG rescue: inactive; Kir21 block: inactive; KCNQ1 block: inactive; KCNK9 inh-1: inactive; KCNQ1 act: inactive

What do the screens show for `O=C(Nc1ccc2oc(-c3cccnc3)nc2c1)c1ccc(Br)o1`?
KCNK3 inh: inactive; hERG rescue: inactive; Kir21 block: inactive; KCNQ1 block: inactive; KCNK9 inh-1: inactive; KCNQ1 act: inactive

How did Cc1cccc(CSC(=N)N)c1 do in these assays?
KCNK3 inh: inactive; hERG rescue: inactive; Kir21 block: inactive; KCNQ1 block: inactive; KCNK9 inh-1: inactive; KCNQ1 act: inactive

What do the screens show for `CCCCn1c(N)c(N(CCOC)C(=O)COC(=O)CCOc2ccccc2)c(=O)[nH]c1=O`?
KCNK3 inh: inactive; hERG rescue: inactive; Kir21 block: inactive; KCNQ1 block: inactive; KCNK9 inh-1: inactive; KCNQ1 act: inactive; hERG inh: inactive; KCNK9 inh-2: inactive; Kir2-1 patch inh: inconclusive

Results for Cc1ccc(Cl)c(NC(=O)COC(=O)c2nn(C)c(=O)c3ccccc23)c1Cl ?
KCNK3 inh: inactive

What do the screens show for `CC(C)CCN(Cc1ccco1)S(=O)(=O)c1csc(C(N)=O)c1`?
KCNK3 inh: inactive; hERG rescue: inactive; Kir21 block: -8.19; KCNQ1 block: inactive; KCNK9 inh-1: inactive; KCNQ1 act: inactive; hERG inh: inactive; KCNK9 inh-2: inactive; Kir2-1 patch inh: 21.6%

How did CCCOc1ccc(S(=O)(=O)NNC(=O)c2cc3ccccc3o2)cc1 do in these assays?
KCNK3 inh: inactive; hERG rescue: inactive; Kir21 block: inactive; KCNQ1 block: inactive; KCNK9 inh-1: inactive; KCNQ1 act: inactive

How did COc1ccc(CN2CCCN(S(=O)(=O)c3ccc(Br)cc3)CC2)cc1 do in these assays?
KCNK3 inh: inactive; hERG rescue: inactive; Kir21 block: -6.8; KCNQ1 block: inactive; KCNK9 inh-1: inactive; KCNQ1 act: inactive; hERG inh: 67%; KCNK9 inh-2: inactive; Kir2-1 patch inh: 31%

What do the screens show for `CCCc1cc(=O)n2[nH]c(SCc3ccc(Cl)cc3)nc2n1`?
KCNK3 inh: inactive; hERG rescue: inactive; Kir21 block: inactive; KCNQ1 block: inactive; KCNK9 inh-1: inactive; KCNQ1 act: inactive

What do the screens show for `OC(CNCCc1ccccc1)c1ccccc1` (stereo not drawn)?
KCNK3 inh: inactive; hERG rescue: inactive; Kir21 block: -9.7; KCNQ1 block: inactive; KCNK9 inh-1: inactive; KCNQ1 act: inactive; hERG inh: inactive; KCNK9 inh-2: inactive; Kir2-1 patch inh: 50%

How did O=C(COc1ccccc1)NC1CCCN(Cc2ccccc2F)C1 (stereo not drawn) do in these assays?
KCNK3 inh: inactive; hERG rescue: inactive; Kir21 block: inactive; KCNQ1 block: inactive; KCNK9 inh-1: inactive; KCNQ1 act: inactive

What do the screens show for `Cc1nnc(SCC(=O)NC(C)(C)C)n1C1CCCCC1`?
KCNK3 inh: inactive; hERG rescue: inactive; Kir21 block: inactive; KCNQ1 block: inactive; KCNK9 inh-1: inactive; KCNQ1 act: inactive

What do the screens show for `Cc1ccccc1-n1cc(CNC(=O)CCc2nnc(CCc3ccccc3)o2)cn1`?
KCNK3 inh: inactive; hERG rescue: inactive; Kir21 block: inactive; KCNQ1 block: inactive; KCNK9 inh-1: inactive; KCNQ1 act: inactive

How did Nc1nc(C2CCCN2S(=O)(=O)c2ccc(Cl)cc2)cs1 (stereo not drawn) do in these assays?
KCNK3 inh: inactive; hERG rescue: inactive; Kir21 block: -6.57; KCNQ1 block: inactive; KCNK9 inh-1: inactive; KCNQ1 act: inactive; hERG inh: inactive; KCNK9 inh-2: inactive; Kir2-1 patch inh: 13.9%
